Values joined by “and” are separate entries in the source; they are usually repeats but may differ in a detail not shown here. Equal entries are not always repeated.

We go through 23 molecules from ChEMBL document CHEMBL1121527, “Heterocyclic analogues of the antihypertensive beta-adrenergic blocking agent (S)-2-[3-(ter-butylamino)-2-hydroxypropoxy]-3-cyanopyridine” (1980).

In experiment [1] the test system is Canis familiaris. The experiment can be described thus: Beta adrenergic blockade activity was measured in anesthetized dogs by blockade of isoproterenol induced hypotension after iv administration. In kind it is functional. The conditions noted are these: Canis lupus familiaris. Summed up: (§1)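 Mongrel dogs of either sex (8–13 kg) anesthetized with vinbarbital 50 mg/kg iv. Vagi cut, trachea cannulated, with artificial respiration only if required. Blood pressure recorded via femoral artery catheter and heart rate from the pressure pulse. Drugs given through a femoral vein catheter. Isoproterenol challenge at 0.5 μg/kg iv; the resulting hypotension and tachycardia were computed.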

In experiment [2] the test system is Rattus norvegicus. Put plainly: Tested for maximum fall in mean arterial pressure in Spontaneously hypertensive rats after peroral administration by using 1% methyl cellulose as vehicle at 20 mg/kg. The conditions noted are these: route oral. In kind it is functional.
The test system of experiment [3] is Canis familiaris. Put plainly: Beta adrenergic blockade activity was measured in anesthetized dogs by blockade of isoproterenol induced tachycardia after iv administration. The experiment is classed as functional. The conditions noted are these: Canis lupus familiaris. The essentials:
as §1

For experiment [4], the system named is Rattus norvegicus. Put plainly: Tested for maximum fall in mean arterial pressure in Spontaneously hypertensive rats after peroral administration by using 1% methyl cellulose as vehicle at 5 mg/kg. The conditions noted are these: route oral. In kind it is functional.
The test system of experiment [5] is Canis familiaris. The experiment can be described thus: Tested for increase in iliac blood flow was measured in anesthetized dogs before timolol administered intra arterially at dose […]. In kind it is functional, Canis lupus familiaris, Artery. The essentials: (§2)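 Adult mongrel dogs of either sex (8–13 kg) under vinbarbital 50 mg/kg iv, with vagi cut and trachea cannulated. Carotid arterial pressure recorded. A 3.0 mm flow transducer on the right iliac artery. Intraarterial injections via a left femoral catheter tipped at the iliac bifurcation. Isoproterenol 0.4 μg ia given before and after timolol (320, 800 or 2000 μg/kg iv) to check β-blockade.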

In experiment [6] the test system is Canis familiaris. The experiment can be described thus: Tested for increase in iliac blood flow was measured in anesthetized dogs after timolol administered intravenous at dose 1600 mg/kg. In kind it is functional, Canis lupus familiaris, Artery.
The subject of experiment [7] is Canis familiaris. The experiment can be described thus: Tested for increase in iliac blood flow was measured in anesthetized dogs after timolol administered intravenous at dose 2000 mg/kg. In kind it is functional, Canis lupus familiaris, Artery. The essentials: as §2
Experiment [8] concerns Rattus norvegicus. Put plainly: Tested for maximum fall in mean arterial pressure in Spontaneously hypertensive rats after peroral administration by using 1% methyl cellulose as vehicle at 80 mg/kg. In kind it is functional. As to conditions: route oral.
Experiment [9] has as its system Rattus norvegicus. Put plainly: Tested for maximum fall in mean arterial pressure in Spontaneously hypertensive rats after peroral administration by using 1% methyl cellulose as vehicle at 0.078 mg/kg. The conditions noted are these: route oral. In kind it is functional.
Experiment [10] concerns Rattus norvegicus. Put plainly: Tested for maximum fall in mean arterial pressure in Spontaneously hypertensive rats after peroral administration by using 1% methyl cellulose as vehicle at 0.312 mg/kg. The conditions noted are these: route oral. The experiment is classed as functional.
Experiment [11] concerns Canis familiaris. The experiment can be described thus: Tested for increase in iliac blood flow was measured in anesthetized dogs after timolol administered intravenously at dose 800 µg/kg.
For experiment [12], the system named is Rattus norvegicus. The experiment can be described thus: Tested for maximum fall in mean arterial pressure in Spontaneously hypertensive rats after peroral administration by using 1% methyl cellulose as vehicle at 1.25 mg/kg. In kind it is functional. The conditions noted are these: route oral.
Experiment [13] deals with Canis familiaris. The experiment can be described thus: Tested for increase in iliac blood flow was measured in anesthetized dogs after timolol administered intravenous at dose 800 mg/kg. In kind it is functional, Canis lupus familiaris, Artery. The essentials:
as §2

Experiment [14] has as its system Canis familiaris. The experiment can be described thus: Tested for increase in iliac blood flow was measured in anesthetized dogs before timolol administered intra arterially at dose 400 mg/kg.
The subject of experiment [15] is Rattus norvegicus. The experiment can be described thus: Comparative effect on Maximum fall in mean arterial pressure of spontaneously hypertensive rat at the dose 0.625 mg/kg per os. The experiment is classed as functional, Artery.
Experiment [16] deals with Rattus norvegicus. The experiment can be described thus: Comparative effect on Maximum fall in mean arterial pressure of spontaneously hypertensive rat at the dose 0.312 mg/kg per os. In kind it is functional, Artery.
Experiment [17] deals with Rattus norvegicus. Put plainly: Comparative effect on Maximum fall in mean arterial pressure of spontaneously hypertensive rat at the dose 1.25 mg/kg per os. The experiment is classed as functional, Artery.

The term ED50 denotes the dose at which the effect has come halfway, by size or by number of responders. With `CC(C)(C)NCC(O)COc1nscc1Br` (configuration not stated), the ED50 in the experiment on Canis familiaris [1] and with Canis familiaris [3] was 3 µg/kg in each case. In addition, the MAP with Rattus norvegicus [2] is reported as 30 mmHg; with Rattus norvegicus [4], 41 mmHg. The results for the Activity in the experiment with Canis familiaris [5] and in the experiment on Canis familiaris [6] were 31 mL/min and 33 mL/min, respectively.
For the molecule `CCOC(=O)c1sc(SC)nc1OCC(O)CNC(C)(C)C` (configuration not stated), the MAP in the experiment with Rattus norvegicus [2] came out at 15 mmHg.
Still for that read-out and setting: under `CCOC(=O)c1scnc1OCC(O)CNC(C)(C)C` (configuration not stated) stands 9 mmHg.
In the case of `CC(C)(C)NCC(O)COc1nc2ncccc2cc1C#N` (configuration not stated), the MAP in the experiment on Rattus norvegicus [2] came to 28 mmHg; in the experiment on Rattus norvegicus [4], 22 mmHg. In the experiment on Canis familiaris [5], this molecule came in with an Activity of 0 mL/min.
Consider `CC(C)(C)NCC(O)COc1nscc1C#N` (configuration not stated), for which the ED50 in the experiment on Canis familiaris [1] came to 27 µg/kg; in the experiment on Canis familiaris [3], 28 µg/kg. The MAP was 52 mmHg in the experiment on Rattus norvegicus [2]; 27 mmHg and 9 mmHg in the experiment on Rattus norvegicus [4] (5 mg/kg). Besides, the figures for the Activity in the experiment on Canis familiaris [5] and in the experiment with Canis familiaris [7] were 22 mL/min and 20 mL/min, respectively.
As for `Cc1nc(OC[C@@H](O)CNC(C)(C)C)c(C(N)=O)s1`, the MAP in the experiment on Rattus norvegicus [2] is reported as 11 mmHg.
The molecule `CC(C)(C)NC[C@H](O)COc1nc(-c2ccccc2)sc1C(N)=O` showed an MAP in the experiment on Rattus norvegicus [2] of 15 mmHg.
For the molecule `CC(C)(C)NC[C@H](O)COc1nc(-c2ccccc2)sc1C#N`, the MAP is reported as 9 mmHg with Rattus norvegicus [2], 11 mmHg with Rattus norvegicus [4] and 14 mmHg with Rattus norvegicus [8].
In the case of `Cc1sc(-c2ccccc2)nc1OC[C@@H](O)CNC(C)(C)C`, the MAP in the experiment with Rattus norvegicus [2] is recorded as 17 mmHg; with Rattus norvegicus [8], 12 mmHg.
In turn, `CCOC(=O)c1sc(-c2ccccc2)nc1OC[C@@H](O)CNC(C)(C)C` came in with an MAP with Rattus norvegicus [2] of 10 mmHg.
On to `Cc1sc(-c2ccncc2)nc1OC[C@@H](O)CNC(C)(C)C`, for which the MAP worked out at 41 mmHg with Rattus norvegicus [2] and 8 mmHg in the experiment with Rattus norvegicus [4].
As for `Cc1nc(OC[C@@H](O)CNC(C)(C)C)c(C#N)s1`, the MAP in the experiment with Rattus norvegicus [2] stood at 21 mmHg.
Regarding `CC(C)(C)NCC(O)COc1nc2ccncc2cc1C#N` (configuration not stated), the MAP in the experiment with Rattus norvegicus [2] was determined as 22 mmHg.
As to `CC(C)(C)NCC(O)COc1ncccc1C#N` (configuration not stated), the ED50 in the experiment on Canis familiaris [1] turned out to be 5.2 µg/kg; in the experiment with Canis familiaris [3], 1.5 µg/kg. In addition, the MAP in the experiment with Rattus norvegicus [9] is 19 mmHg; in the experiment on Rattus norvegicus [10], 30 mmHg; in the experiment on Rattus norvegicus [12], 47 mmHg. Further, the Activity is 38 mL/min in the experiment on Canis familiaris [11], 98 mL/min in the experiment on Canis familiaris [5], 90 mL/min with Canis familiaris [7] and 62 mL/min in the experiment with Canis familiaris [13].
In turn, `CSc1nc(OCC(O)CNC(C)(C)C)c(C(N)=O)s1` (configuration not stated) registered an MAP in the experiment on Rattus norvegicus [2] of 11 mmHg.
With `CC(C)(C)NCC(O)COc1ncsc1C#N` (configuration not stated), the ED50 in the experiment on Canis familiaris [1] turned out to be 30 µg/kg; in the experiment with Canis familiaris [3], 10 µg/kg. The MAP with Rattus norvegicus [2] is reported as 37 mmHg; in the experiment with Rattus norvegicus [9], 11 mmHg; in the experiment on Rattus norvegicus [10] it was 26 mmHg; in the experiment on Rattus norvegicus [4], 42 mmHg; in the experiment on Rattus norvegicus [12] it was 29 mmHg. Further, the Activity with Canis familiaris [5] is 125 mL/min.
With `CC(C)(C)NCC(O)COc1nccnc1C#N` (configuration not stated), in the experiment on Rattus norvegicus [2], the MAP worked out at 8 mmHg.
Take `CC(C)(C)NCC(O)COc1nsnc1C#N` (configuration not stated): the MAP with Rattus norvegicus [4] stood at 9 mmHg.
Take `CC(C)(C)NCC(O)COc1ccsn1` (configuration not stated): the MAP was 22 mmHg in the experiment with Rattus norvegicus [2], 26 mmHg in the experiment on Rattus norvegicus [4] and 8 mmHg with Rattus norvegicus [12].
Consider `Cc1nc(OCC(O)CNC(C)(C)C)c(C(N)=O)s1` (racemic), for which the MAP in the experiment on Rattus norvegicus [2] is 23 mmHg; in the experiment with Rattus norvegicus [4] it was 30 mmHg; in the experiment with Rattus norvegicus [12], 22 mmHg.
On to `NNc1nncc2ccccc12` [HYDRALAZINE], for which the figures for the Activity in the experiment with Canis familiaris [5] and with Canis familiaris [14] were 66 mL/min and 78 mL/min, respectively.
`CC(C)NCC(O)COc1cccc2ccccc12` (configuration not stated) [PROPRANOLOL]: the median effective dose (ED50) worked out at 19 µg/kg with Canis familiaris [1] and 51 µg/kg in the experiment on Canis familiaris [3]. Besides, the MAP came to 14 mmHg in the experiment with Rattus norvegicus [2], 7 mmHg with Rattus norvegicus [4] and 12 mmHg in the experiment on Rattus norvegicus [12].
With `CC(C)(C)NC[C@H](O)COc1nsnc1N1CCOCC1` [TIMOLOL], the ED50 with Canis familiaris [1] amounted to 1.3 µg/kg; in the experiment with Canis familiaris [3], 2.4 µg/kg. For the same molecule, the MAP in the experiment with Rattus norvegicus [15] is reported as 0 mmHg; in the experiment with Rattus norvegicus [16] it was 3 mmHg; with Rattus norvegicus [17], -1 mmHg.
